From ChEMBL document CHEMBL1148268, “Macrocyclic piperazinones as potent dual inhibitors of farnesyltransferase and geranylgeranyltransferase-I” (Bioorg Med Chem Lett, 2004)
Converted amounts (≈) assume the structure as drawn.

What was measured:
[1] = system: PSN1; experiment: Effective dose required for half-maximal inhibition of prenylation in PSN-1 cells (Ki-Ras); format: functional, cell-based; conditions: Homo sapiens
In short: (§1)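 PSN-1 cells are treated with compound. Prenylation of HDJ2, Rap1a and Ki-Ras is scored by scanning immunoblots of whole-cell extracts, and EC50 is the dose giving half-maximal inhibition of prenylation. The ratio is Ki-Ras EC50 over HDJ2 EC50. In one arm a selective GGTI is added at 1 μM.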

[2] = molecular target: T1, Geranylgeranyl transferase type I (Homo sapiens, UniProt P49354+P53609); experiment: Inhibition of human Geranylgeranyl transferase type I incorporation of [3H]GGPP into biotinylated peptide corresponding to the C-terminus of human Ki-Ras.; format: protein-complex assay
In short: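 Human GGPTase-I with [3H]GGPP and a biotinylated peptide matching the human Ki-Ras C-terminus. Enzyme and inhibitor are preincubated for 30 min with 5 mM ATP. The IC50 is the concentration that halves incorporation. A parallel run omits the preincubation.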

[3] = molecular target: T2, Protein farnesyltransferase (Homo sapiens, UniProt P49354+P49356); experiment: Inhibition of human Farnesyltransferase -catalyzed incorporation of [3H]FPP into recombinant Ras-CVIM.; format: protein-complex assay
In short: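 Human FPTase with [3H]FPP and recombinant Ras-CVIM as the protein substrate. The IC50 is the concentration that halves [3H]farnesyl incorporation into Ras-CVIM.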

[4] = species: Homo sapiens; experiment: Slope between log (IC50) versus log [GGPP] in GGTase-I; format: functional
In short: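 GGPP competition in the human GGPTase-I [3H]GGPP/biotinylated Ki-Ras peptide assay. IC50s are measured at various GGPP concentrations with 5 mM ATP.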

[5] = molecular target: T1, Geranylgeranyl transferase type I; experiment: Minimum inhibitory concentration required to inhibit Rap1a processing in PSN-1 cells.; format: functional, cell-based
[6] = system: PSN1; experiment: Effective dose required for half-maximal inhibition of geranylgeranylated protein (Rap1a) in PSN-1 cells; format: functional, cell-based; conditions: Homo sapiens; in short: as §1
[7] = system: PSN1; experiment: Ratio of effective concentration required for protein processing of Ki-Ras to that of HDJ2 in PSN-1 cells; format: functional, Homo sapiens; in short: as §1
[8] = molecular target: T2, Protein farnesyltransferase; experiment: Displacement of radiolabeled FTI from Farnesyltransferase in cultured Ha-ras transformed RAT1 cells.; format: cell-based
[9] = system: PSN1; experiment: Effective dose required for half-maximal inhibition of farnesylated protein (HDJ2) in PSN-1 cells; format: functional, cell-based; conditions: Homo sapiens; in short: as §1

| SMILES | EC50 [1] | IC50 [2] | IC50 [3] | Slope [4] | MIC [5] | EC50 [6] | Ratio [7] | IC50 [8] | EC50 [9] |
| --- | --- | --- | --- | --- | --- | --- | --- | --- | --- |
| CC1(C)OCC(Cc2ccc3cc2CN2CCN(CC2=O)Cc2cncn2Cc2ccc(C#N)c(c2)O3)O1 (stereo not drawn) | 1520 nM | 46 nM | 0.5 nM | 0.25 | < 0.3 µM | 690 nM | 150 | 0.86 nM | 10 nM |
| CC(C)(C)CCc1ccc2cc1CN1CCN(CC1=O)Cc1cncn1Cc1ccc(C#N)c(c1)O2 | – | 2.1 nM | 19 nM | 0.48 | 0.1 µM (≈ 0.0484 µg/mL) | – | – | 28 nM | – |
| N#Cc1ccc2cc1Oc1ccc(CC3CC3)c(c1)CN1CCN(CC1=O)Cc1cncn1C2 | – | 238 nM | 0.66 nM | – | 10 µM (≈ 4.54 µg/mL) | – | – | 2.2 nM | – |
| N#Cc1ccc2cc1Oc1ccc(C#Cc3ccccc3)c(c1)CN1CCN(CC1=O)Cc1cncn1C2 | – | 534 nM | 645 nM | – | – | – | – | – | – |
| N#Cc1ccc2cc1Oc1ccc(Br)c(c1)CN1CCN(CC1=O)Cc1cncn1C2 | – | 100 nM | 0.45 nM | – | 10 µM (≈ 4.78 µg/mL) | – | – | 1.1 nM | – |
| N#Cc1ccc2cc1Oc1ccc(Cl)c(c1)CN1CCN(CC1=O)Cc1cncn1C2 | – | 450 nM | < 1 nM | – | – | – | – | 0.3 nM | – |
| CCc1ccc2cc1CN1CCN(CC1=O)Cc1cncn1Cc1ccc(C#N)c(c1)O2 | – | 124 nM | 0.66 nM | -0.16 | 1 µM (≈ 0.428 µg/mL) | – | – | 1.2 nM | – |
| N#Cc1ccc(Cn2cncc2CN2CCN(c3cccc(Cl)c3)C(=O)C2)cc1 [L-778123 FREE BASE] | 6300 nM | – | – | 1.42 | – | 6760 nM | – | – | 92 nM |
| CCCc1ccc2cc1CN1CCN(CC1=O)Cc1cncn1Cc1ccc(C#N)c(c1)O2 | – | 97 nM | 0.31 nM | -0.12 | 1 µM (≈ 0.442 µg/mL) | – | – | 0.44 nM | – |
| Cc1ccc2cc1CN1CCN(CC1=O)Cc1cncn1Cc1ccc(C#N)c(c1)O2 | – | 502 nM | – | – | – | – | – | 0.33 nM | – |
| N#Cc1ccc2cc1Oc1cccc(c1)CN1CCN(CC1=O)Cc1cncn1C2 | – | 3780 nM | 2.2 nM | 0.08 | 30 µM (≈ 12 µg/mL) | – | – | 3.3 nM | – |
| C#Cc1ccc2cc1CN1CCN(CC1=O)Cc1cncn1Cc1ccc(C#N)c(c1)O2 | – | 212 nM | 0.5 nM | – | 3 µM (≈ 1.27 µg/mL) | – | – | 1.4 nM | – |
| N#Cc1ccc2cc1Oc1ccc(C#CC3CCCCC3)c(c1)CN1CCN(CC1=O)Cc1cncn1C2 | – | 2.4 nM | 364 nM | 0.68 | 0.3 µM (≈ 0.152 µg/mL) | – | – | 170 nM | – |
| N#Cc1ccc2cc1Oc1ccc(C(=O)NC3C4CC5CC(C4)CC3C5)c(c1)CN1CCN(CC1=O)Cc1cncn1C2 (stereo not drawn) | – | 43 nM | 20 nM | 0.28 | 0.1 µM (≈ 0.0577 µg/mL) | – | – | 30 nM | – |
| N#Cc1ccc2cc1Oc1ccc(CC(O)CO)c(c1)CN1CCN(CC1=O)Cc1cncn1C2 (stereo not drawn) | – | 1050 nM | 6.8 nM | – | – | – | – | 40 nM | – |
| N#Cc1ccc2cc1Oc1ccc(F)c(c1)CN1CCN(CC1=O)Cc1cncn1C2 | – | 2750 nM | < 1 nM | – | – | – | – | 1 nM | – |
| C=CCc1ccc2cc1CN1CCN(CC1=O)Cc1cncn1Cc1ccc(C#N)c(c1)O2 | – | 107 nM | 0.1 nM | – | 1 µM (≈ 0.44 µg/mL) | – | – | 0.59 nM | – |
| COC(=O)c1ccc2cc1CN1CCN(CC1=O)Cc1cncn1Cc1ccc(C#N)c(c1)O2 | – | 420 nM | 24 nM | – | 3 µM (≈ 1.37 µg/mL) | – | – | 20 nM | – |
| CC(C)(C)C#Cc1ccc2cc1CN1CCN(CC1=O)Cc1cncn1Cc1ccc(C#N)c(c1)O2 | – | 55 nM | 38 nM | 0.32 | 1 µM (≈ 0.48 µg/mL) | – | – | 10 nM | – |
| N#Cc1ccc2cc1Oc1ccc(CCC3CCCCC3)c(c1)CN1CCN(CC1=O)Cc1cncn1C2 | 1060 nM | 1.7 nM | 1.6 nM | -0.25 | 0.03 µM (≈ 0.0153 µg/mL) | 140 nM | 89 | 5.7 nM | 12 nM |
| N#Cc1ccc2cc1Oc1ccc3cccc(c3c1)N1CCN(CC1=O)Cc1cncn1C2 | > 10000 nM | 301 nM | – | -0.44 | 10 µM (≈ 4.35 µg/mL) | > 10000 nM | >5000 | 0.29 nM | 2 nM |
